The species entered for experiment [1] is Homo sapiens. The experiment is described as follows: Inhibition of human GST-SOD1 A4V and N53A mutant aggregation expressed in Escherichia coli Rosetta assessed as dimeric enzyme level at 75 uM by […]. An outline of the steps: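 Metal-free SOD-1 mutant prepared by dialysis against acetate pH 3.8/10mM EDTA, then pH 5.5/100mM NaCl; chelex-treated buffers, plastic tubes. Dimer purified on Superdex 75. Apoprotein 25μM preincubated with compound 75μM, 37°C, 15 min; aggregation started with 5mM EDTA at 37°C. Aliquots analysed by Superdex 200 gel filtration in TBS pH 7.4 (220/276 nm); dimer estimated from peak area.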

For experiment [2], the species on record is Homo sapiens. The experiment is described as follows: Inhibition of human GST-SOD1 A4V mutant aggregation expressed in Escherichia coli Rosetta assessed as dimeric enzyme level at 20 uM […]. An outline of the steps: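 Metal-free SOD-1 A4V apoprotein (25μM) preincubated with increasing compound concentrations, 37°C, 15 min, then 5mM EDTA added and aggregation run 4 hrs at 37°C. Dimer measured by size exclusion chromatography peak area; percentage inhibition calculated against untreated A4V.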

The species named for experiment [3] is Homo sapiens. The experiment is described as follows: Inhibition of human GST-SOD1 A4V mutant aggregation expressed in Escherichia coli Rosetta assessed as dimeric enzyme level at 75 uM by […].
The target in experiment [4] is Superoxide dismutase [Cu-Zn] (Homo sapiens) (UniProt P00441). The experiment is described as follows: Binding affinity to human GST-SOD1 expressed in Escherichia coli Rosetta at 100 uM in presence of human plasma by reverse phase HPLC analysis. The experiment is classed as cell-free. The method in brief: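 GST-SOD-1 fusion (final 75μM) added to 1 ml human blood plasma with compound at 100μM; shaken 60 rpm, 4°C, 24 h. Complex captured on glutathione-sepharose (4°C, 1 h), compound released with 5% TFA and quantified by C18 reverse-phase HPLC (40-100% acetonitrile/0.2% TFA gradient, 20 min). Buffer-only control taken as theoretical maximum for relative binding; GST tag alone as control.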

The source made the active and inactive calls. The rule behind the calls is not given here.

Sequence of Superoxide dismutase [Cu-Zn] (Homo sapiens) (P00441 whole entry, the tested form may be a part): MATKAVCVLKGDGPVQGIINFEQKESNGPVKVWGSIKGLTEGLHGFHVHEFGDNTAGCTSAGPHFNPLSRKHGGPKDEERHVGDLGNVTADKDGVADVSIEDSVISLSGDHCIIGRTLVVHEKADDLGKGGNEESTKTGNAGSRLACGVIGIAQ

As to `O=c1[nH]cc(CSc2n[nH]c(=O)[nH]c2=O)c(=O)[nH]1`, the outcome in experiment [1] was inactive. Moreover, the outcome in experiment [2] was Active.

Regarding `O=c1[nH]nc(SCc2ccccc2)c(=O)[nH]1`, the result in experiment [3] and in experiment [2] was Active. The result in experiment [4] and in experiment [1] was inactive.

For `O=c1cc(Nc2ccc3ccccc3c2)[nH]c(=O)[nH]1`, in experiment [3], the result was Active. Also, the outcome in experiment [4] was inactive.

For the molecule `O=c1cc(Nc2ccc(Cl)cc2F)[nH]c(=O)[nH]1`, the outcome in experiment [4] was inactive.

On to `O=c1[nH]nc(SCc2c(F)cccc2Cl)c(=O)[nH]1`, for which, in experiment [3], the result was Active. Further, the result in experiment [4] was inactive.

Regarding `O=c1[nH]nc(SCc2ccccc2Cl)c(=O)[nH]1`, in experiment [3], the result was Active. Further, the result in experiment [4] was inactive.

The values are drawn from ChEMBL document CHEMBL1156978, “Improving binding specificity of pharmacological chaperones that target mutant superoxide dismutase-1 linked to familial amyotrophic lateral sclerosis using computational methods” (J Med Chem, 2010).
